# According to ChEMBL document CHEMBL4387700, “A novel, potent, and orally bioavailable thiazole HCV NS5A inhibitor for the treatment of hepatitis C virus” (Eur J Med Chem, 2019):
# Assay: Cytotoxicity against human HuH7 cells assessed as reduction in cell viability by MTS assay
# Assay type: cell-based, Huh-7
# In short: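 Viability of Huh-7 cells was read by MTS assay.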
row,Structure (SMILES),CC50
1,O=C(N[C@@H](C(=O)N1CCC[C@H]1c1ncc(-c2ccc(-c3ccc(-c4cnc([C@@H]5CCCN5C(=O)[C@H](NC(=O)c5ccccn5)c5ccccc5)s4)cc3)cc2)s1)c1ccccc1)c1ccccn1,> 50 µM
2,O=C(CCN1CCCCC1)N[C@H](C(=O)N1CCC[C@H]1c1ncc(-c2ccc(-c3ccc(-c4cnc([C@@H]5CCCN5C(=O)[C@H](NC(=O)CCN5CCCCC5)c5ccccc5)s4)cc3)cc2)s1)c1ccccc1,> 50 µM
3,CCCC(=O)N[C@H](C(=O)N1CCC[C@H]1c1ncc(-c2ccc(-c3ccc(-c4cnc([C@@H]5CCCN5C(=O)[C@H](NC(=O)CCC)c5ccccc5)s4)cc3)cc2)s1)c1ccccc1,> 50 µM
4,CN1CCN(CCC(=O)N[C@H](C(=O)N2CCC[C@H]2c2ncc(-c3ccc(-c4ccc(-c5cnc([C@@H]6CCCN6C(=O)[C@H](NC(=O)CCN6CCN(C)CC6)c6ccccc6)s5)cc4)cc3)s2)c2ccccc2)CC1,> 50 µM
5,O=C(N[C@H](C(=O)N1CCC[C@H]1c1ncc(-c2ccc(-c3ccc(-c4cnc([C@@H]5CCCN5C(=O)[C@H](NC(=O)C5CC5)c5ccccc5)s4)cc3)cc2)s1)c1ccccc1)C1CC1,> 50 µM
6,CCCCCC(=O)N[C@H](C(=O)N1CCC[C@H]1c1ncc(-c2ccc(-c3ccc(-c4cnc([C@@H]5CCCN5C(=O)[C@H](NC(=O)CCCCC)c5ccccc5)s4)cc3)cc2)s1)c1ccccc1,> 50 µM
7,CC(=O)N[C@@H](C(=O)N1CCC[C@H]1c1ncc(-c2ccc(-c3ccc(-c4cnc([C@@H]5CCCN5C(=O)[C@H](NC(C)=O)c5ccccc5)s4)cc3)cc2)s1)c1ccccc1,> 50 µM
8,O=C(CCn1cccc1)N[C@@H](C(=O)N1CCC[C@H]1c1ncc(-c2ccc(-c3ccc(-c4cnc([C@@H]5CCCN5C(=O)[C@H](NC(=O)CCn5cccc5)c5ccccc5)s4)cc3)cc2)s1)c1ccccc1,> 50 µM
9,O=C(CCN1CCCC1)N[C@@H](C(=O)N1CCC[C@H]1c1ncc(-c2ccc(-c3ccc(-c4cnc([C@@H]5CCCN5C(=O)[C@H](NC(=O)CCN5CCCC5)c5ccccc5)s4)cc3)cc2)s1)c1ccccc1,> 50 µM
10,O=C(Cc1ccccc1)N[C@H](C(=O)N1CCC[C@H]1c1ncc(-c2ccc(-c3ccc(-c4cnc([C@@H]5CCCN5C(=O)[C@H](NC(=O)Cc5ccccc5)c5ccccc5)s4)cc3)cc2)s1)c1ccccc1,> 50 µM
11,CCCCC(=O)N[C@H](C(=O)N1CCC[C@H]1c1ncc(-c2ccc(-c3ccc(-c4cnc([C@@H]5CCCN5C(=O)[C@H](NC(=O)CCCC)c5ccccc5)s4)cc3)cc2)s1)c1ccccc1,> 50 µM
12,O=C(N[C@H](C(=O)N1CCC[C@H]1c1ncc(-c2ccc(-c3ccc(-c4cnc([C@@H]5CCCN5C(=O)[C@H](NC(=O)N5CCCC5)c5ccccc5)s4)cc3)cc2)s1)c1ccccc1)N1CCCC1,> 50 µM
13,CC(C)C(=O)N[C@H](C(=O)N1CCC[C@H]1c1ncc(-c2ccc(-c3ccc(-c4cnc([C@@H]5CCCN5C(=O)[C@H](NC(=O)C(C)C)c5ccccc5)s4)cc3)cc2)s1)c1ccccc1,> 50 µM
14,O=C(N[C@@H](C(=O)N1CCC[C@H]1c1ncc(-c2ccc(-c3ccc(-c4cnc([C@@H]5CCCN5C(=O)[C@H](NC(=O)N5CCOCC5)c5ccccc5)s4)cc3)cc2)s1)c1ccccc1)N1CCOCC1,> 50 µM
15,CCCC(=O)N[C@@H](C(=O)N1CCC[C@H]1c1ncc(-c2ccc(-c3ccc(-c4cnc([C@@H]5CCCN5C(=O)[C@H](NC(=O)CCC)c5ccccc5)s4)cc3)cc2)s1)c1ccccc1,> 50 µM
16,CC(C)[C@H](NC(=O)Oc1ccccc1)C(=O)N1CCC[C@H]1c1ncc(-c2ccc(-c3ccc(-c4cnc([C@@H]5CCCN5C(=O)[C@@H](NC(=O)Oc5ccccc5)C(C)C)s4)cc3)cc2)s1,> 50 µM
17,O=C(Cc1ccccc1)N[C@@H](C(=O)N1CCC[C@H]1c1ncc(-c2ccc(-c3ccc(-c4cnc([C@@H]5CCCN5C(=O)[C@H](NC(=O)Cc5ccccc5)c5ccccc5)s4)cc3)cc2)s1)c1ccccc1,> 50 µM
18,CN(C)CCC(=O)N[C@H](C(=O)N1CCC[C@H]1c1ncc(-c2ccc(-c3ccc(-c4cnc([C@@H]5CCCN5C(=O)[C@H](NC(=O)CCN(C)C)c5ccccc5)s4)cc3)cc2)s1)c1ccccc1,> 50 µM
19,CC(=O)N[C@H](C(=O)N1CCC[C@H]1c1ncc(-c2ccc(-c3ccc(-c4cnc([C@@H]5CCCN5C(=O)[C@H](NC(C)=O)c5ccccc5)s4)cc3)cc2)s1)c1ccccc1,> 50 µM
20,COC(=O)N[C@H](C(=O)N1CCC[C@H]1c1ncc(-c2ccc(-c3ccc(-c4cnc([C@@H]5CCCN5C(=O)[C@@H](NC(=O)OC)C(C)C)s4)cc3)cc2)s1)C(C)C,> 50 µM
21,CN1CCN(CCC(=O)N[C@@H](C(=O)N2CCC[C@H]2c2ncc(-c3ccc(-c4ccc(-c5cnc([C@@H]6CCCN6C(=O)[C@H](NC(=O)CCN6CCN(C)CC6)c6ccccc6)s5)cc4)cc3)s2)c2ccccc2)CC1,> 50 µM
22,CCC(=O)N[C@H](C(=O)N1CCC[C@H]1c1ncc(-c2ccc(-c3ccc(-c4cnc([C@@H]5CCCN5C(=O)[C@H](NC(=O)CC)c5ccccc5)s4)cc3)cc2)s1)c1ccccc1,> 50 µM
23,O=C(N[C@@H](C(=O)N1CCC[C@H]1c1ncc(-c2ccc(-c3ccc(-c4cnc([C@@H]5CCCN5C(=O)[C@H](NC(=O)c5ccco5)c5ccccc5)s4)cc3)cc2)s1)c1ccccc1)c1ccco1,> 50 µM
24,O=C(N[C@@H](C(=O)N1CCC[C@H]1c1ncc(-c2ccc(-c3ccc(-c4cnc([C@@H]5CCCN5C(=O)[C@H](NC(=O)N5CCCC5)c5ccccc5)s4)cc3)cc2)s1)c1ccccc1)N1CCCC1,> 50 µM

row,Structure (SMILES),CC50
1,CC(C)[C@@H](NC(=O)C1CC1)C(=O)N1CCC[C@H]1c1ncc(-c2ccc(-c3ccc(-c4cnc([C@@H]5CCCN5C(=O)[C@H](NC(=O)C5CC5)C(C)C)s4)cc3)cc2)s1,> 50 µM
2,CCOC(=O)N[C@H](C(=O)N1CCC[C@H]1c1ncc(-c2ccc(-c3ccc(-c4cnc([C@@H]5CCCN5C(=O)[C@@H](NC(=O)OCC)C(C)C)s4)cc3)cc2)s1)C(C)C,> 50 µM
3,COC(=O)N[C@H](C(=O)N1CCC[C@H]1c1ncc(-c2ccc(-c3ccc(-c4cnc([C@@H]5CCCN5C(=O)[C@@H](NC(=O)OC)C(C)(C)C)s4)cc3)cc2)s1)C(C)(C)C,> 50 µM
4,CC(C)(C)[C@@H](NC(=O)C1CC1)C(=O)N1CCC[C@H]1c1ncc(-c2ccc(-c3ccc(-c4cnc([C@@H]5CCCN5C(=O)[C@H](NC(=O)C5CC5)C(C)(C)C)s4)cc3)cc2)s1,> 50 µM
5,O=C(N[C@H](C(=O)N1CCC[C@H]1c1ncc(-c2ccc(-c3ccc(-c4cnc([C@@H]5CCCN5C(=O)[C@H](NC(=O)c5ccccn5)c5ccccc5)s4)cc3)cc2)s1)c1ccccc1)c1ccccn1,> 50 µM
6,C[C@@H](NC(=O)C1CC1)C(=O)N1CCC[C@H]1c1ncc(-c2ccc(-c3ccc(-c4cnc([C@@H]5CCCN5C(=O)[C@@H](C)NC(=O)C5CC5)s4)cc3)cc2)s1,> 50 µM
7,O=C(N[C@@H](C(=O)N1CCC[C@H]1c1ncc(-c2ccc(-c3ccc(-c4cnc([C@@H]5CCCN5C(=O)[C@H](NC(=O)c5cccs5)c5ccccc5)s4)cc3)cc2)s1)c1ccccc1)c1cccs1,> 50 µM
8,O=C(N[C@@H](C(=O)N1CCC[C@H]1c1ncc(-c2ccc(-c3ccc(-c4cnc([C@@H]5CCCN5C(=O)[C@H](NC(=O)C5CC5)C5CCCCC5)s4)cc3)cc2)s1)C1CCCCC1)C1CC1,> 50 µM
9,CS(=O)(=O)N[C@@H](C(=O)N1CCC[C@H]1c1ncc(-c2ccc(-c3ccc(-c4cnc([C@@H]5CCCN5C(=O)[C@H](NS(C)(=O)=O)c5ccccc5)s4)cc3)cc2)s1)c1ccccc1,> 50 µM
10,CC(C)(C)C(=O)N[C@H](C(=O)N1CCC[C@H]1c1ncc(-c2ccc(-c3ccc(-c4cnc([C@@H]5CCCN5C(=O)[C@H](NC(=O)C(C)(C)C)c5ccccc5)s4)cc3)cc2)s1)c1ccccc1,> 50 µM
11,O=C(N[C@@H](C(=O)N1CCC[C@H]1c1ncc(-c2ccc(-c3ccc(-c4cnc([C@@H]5CCCN5C(=O)[C@H](NC(=O)c5ccoc5)c5ccccc5)s4)cc3)cc2)s1)c1ccccc1)c1ccoc1,> 50 µM
12,CCN(CC)CCC(=O)N[C@@H](C(=O)N1CCC[C@H]1c1ncc(-c2ccc(-c3ccc(-c4cnc([C@@H]5CCCN5C(=O)[C@H](NC(=O)CCN(CC)CC)c5ccccc5)s4)cc3)cc2)s1)c1ccccc1,> 50 µM
13,CCCC[C@H](NC(=O)OC)C(=O)N1CCC[C@H]1c1ncc(-c2ccc(-c3ccc(-c4cnc([C@@H]5CCCN5C(=O)[C@H](CCCC)NC(=O)OC)s4)cc3)cc2)s1,> 50 µM
14,CCCCC(=O)N[C@@H](C(=O)N1CCC[C@H]1c1ncc(-c2ccc(-c3ccc(-c4cnc([C@@H]5CCCN5C(=O)[C@H](NC(=O)CCCC)c5ccccc5)s4)cc3)cc2)s1)c1ccccc1,> 50 µM
15,O=C(CCN1CCOCC1)N[C@H](C(=O)N1CCC[C@H]1c1ncc(-c2ccc(-c3ccc(-c4cnc([C@@H]5CCCN5C(=O)[C@H](NC(=O)CCN5CCOCC5)c5ccccc5)s4)cc3)cc2)s1)c1ccccc1,> 50 µM
16,O=C(N[C@H](C(=O)N1CCC[C@H]1c1ncc(-c2ccc(-c3ccc(-c4cnc([C@@H]5CCCN5C(=O)[C@H](NC(=O)C5CCC5)c5ccccc5)s4)cc3)cc2)s1)c1ccccc1)C1CCC1,> 50 µM
17,O=C(N[C@H](C(=O)N1CCC[C@H]1c1ncc(-c2ccc(-c3ccc(-c4cnc([C@@H]5CCCN5C(=O)[C@H](NC(=O)c5cccs5)c5ccccc5)s4)cc3)cc2)s1)c1ccccc1)c1cccs1,> 50 µM
18,CC(C)C(=O)N[C@@H](C(=O)N1CCC[C@H]1c1ncc(-c2ccc(-c3ccc(-c4cnc([C@@H]5CCCN5C(=O)[C@H](NC(=O)C(C)C)c5ccccc5)s4)cc3)cc2)s1)c1ccccc1,> 50 µM
19,CC[C@H](NC(=O)OC)C(=O)N1CCC[C@H]1c1ncc(-c2ccc(-c3ccc(-c4cnc([C@@H]5CCCN5C(=O)[C@H](CC)NC(=O)OC)s4)cc3)cc2)s1,> 50 µM
20,O=C(N[C@@H](C(=O)N1CCC[C@H]1c1ncc(-c2ccc(-c3ccc(-c4cnc([C@@H]5CCCN5C(=O)[C@H](NC(=O)c5ccccc5)c5ccccc5)s4)cc3)cc2)s1)c1ccccc1)c1ccccc1,> 50 µM
21,COC(=O)N[C@H](C(=O)N1CCC[C@H]1c1ncc(-c2ccc(-c3ccc(-c4cnc([C@@H]5CCCN5C(=O)[C@@H](NC(=O)OC)c5ccccc5)s4)cc3)cc2)s1)c1ccccc1,> 50 µM
22,O=C(N[C@@H](C(=O)N1CCC[C@H]1c1ncc(-c2ccc(-c3ccc(-c4cnc([C@@H]5CCCN5C(=O)[C@H](NC(=O)N5CCCCC5)c5ccccc5)s4)cc3)cc2)s1)c1ccccc1)N1CCCCC1,> 50 µM
23,O=C(N[C@@H](C(=O)N1CCC[C@H]1c1ncc(-c2ccc(-c3ccc(-c4cnc([C@@H]5CCCN5C(=O)[C@H](NC(=O)C5CCCCC5)c5ccccc5)s4)cc3)cc2)s1)c1ccccc1)C1CCCCC1,> 50 µM
